Measurements collected from several papers.
Lines come from different studies, so protocols differ.
Observed: cell growth or viability

SMILES | cell line | technique | concentration | time | endpoint | value
Cc1cc(C)n(Cn2cnc3ccccc32)n1 | SH-SY5Y | MTT |  | 24 h | IC50 | 82.7 µM
Cc1nc(Nc2ncc(C(=O)Nc3c(C)cccc3Cl)s2)cc(N2CC[C@H](O)C2)n1 | HuT78 | ATP luminescence | 10 µM | 72 h | inhibition | 7%
C[C@H](Nc1ccc2c(c1)OCCn1cc(N3C(=O)OC[C@H]3C(F)F)nc1-2)C(N)=O | NCI-H596 | ATP luminescence |  | 5 days | EC50 | 0.0829 µM
CN1CCN(c2ccc(Nc3c4ccccc4nc4ccccc34)cc2)CC1 | PLC-PRF-5 | imaging |  | 72 h | IC50 | 3.2 µM
Cc1nc(NC(=O)N2CCC[C@H]2C(N)=O)sc1-c1ccnc(C(C)(C)C(F)(F)F)c1 | NCI-H596 | ATP luminescence |  | 5 days | EC50 | 0.492 µM
OCn1ccnc1 | SH-SY5Y | MTT |  | 24 h | IC50 | 6.97 µM
[Cl-].[Li+] | CHO | MTT |  |  | IC50 | > 10000 µM
c1ccc(Oc2ccc(Nc3c4c(nc5ccccc35)CCC4)cc2)cc1 | J774.1 | resazurin |  | 72 h | IC50 | 45.8 µM
Cc1cnc(CNC(=O)c2c(=O)c3ccc(N4CCCN(C)CC4)nc3n3c2sc2ccccc23)cn1 | PLC-PRF-5 | imaging |  | 72 h | IC50 | 0.33 µM
CCOC(=O)c1cc(C)n(Cn2cnc3ccccc32)n1 | SH-SY5Y | MTT |  | 24 h | IC50 | 121 µM
CCOc1ccc(Nc2c3c(nc4ccccc24)CCC3)cc1 | J774.1 | resazurin |  | 72 h | IC50 | 33.2 µM
